The record followed here is ChEMBL document CHEMBL3259642, “Design and synthesis of novel 2-phenyl-5-(1,3-diphenyl-1H-pyrazol-4-yl)-1,3,4-oxadiazoles as selective COX-2 inhibitors with potent anti-inflammatory activity” (Eur J Med Chem, 2014).

pIC50: −log10 of the molar value.

Data set [1] deals with T1, Prostaglandin G/H synthase 1 (Ovis aries, UniProt P05979).
T1 sequence (P05979 whole entry): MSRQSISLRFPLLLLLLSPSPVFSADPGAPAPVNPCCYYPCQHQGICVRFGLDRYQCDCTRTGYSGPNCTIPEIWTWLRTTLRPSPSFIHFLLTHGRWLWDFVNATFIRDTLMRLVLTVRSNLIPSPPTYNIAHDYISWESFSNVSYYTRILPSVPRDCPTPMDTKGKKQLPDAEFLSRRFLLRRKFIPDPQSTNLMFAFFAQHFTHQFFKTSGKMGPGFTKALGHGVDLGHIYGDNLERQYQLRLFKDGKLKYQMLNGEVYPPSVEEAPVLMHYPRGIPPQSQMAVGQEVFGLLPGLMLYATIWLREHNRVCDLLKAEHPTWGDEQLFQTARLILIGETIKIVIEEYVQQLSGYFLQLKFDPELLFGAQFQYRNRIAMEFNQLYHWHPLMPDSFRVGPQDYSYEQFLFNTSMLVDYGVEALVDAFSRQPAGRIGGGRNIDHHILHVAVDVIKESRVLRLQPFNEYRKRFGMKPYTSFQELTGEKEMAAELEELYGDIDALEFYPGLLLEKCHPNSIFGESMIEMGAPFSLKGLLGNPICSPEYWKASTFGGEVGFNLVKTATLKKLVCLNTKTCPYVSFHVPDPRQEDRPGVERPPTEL
The experiment in a line: Inhibition of ovine COX1 after 2 mins by EIA.

Data set [2] addresses T2, Prostaglandin G/H synthase 2 (Homo sapiens, UniProt P35354).
T2 sequence (P35354 whole entry): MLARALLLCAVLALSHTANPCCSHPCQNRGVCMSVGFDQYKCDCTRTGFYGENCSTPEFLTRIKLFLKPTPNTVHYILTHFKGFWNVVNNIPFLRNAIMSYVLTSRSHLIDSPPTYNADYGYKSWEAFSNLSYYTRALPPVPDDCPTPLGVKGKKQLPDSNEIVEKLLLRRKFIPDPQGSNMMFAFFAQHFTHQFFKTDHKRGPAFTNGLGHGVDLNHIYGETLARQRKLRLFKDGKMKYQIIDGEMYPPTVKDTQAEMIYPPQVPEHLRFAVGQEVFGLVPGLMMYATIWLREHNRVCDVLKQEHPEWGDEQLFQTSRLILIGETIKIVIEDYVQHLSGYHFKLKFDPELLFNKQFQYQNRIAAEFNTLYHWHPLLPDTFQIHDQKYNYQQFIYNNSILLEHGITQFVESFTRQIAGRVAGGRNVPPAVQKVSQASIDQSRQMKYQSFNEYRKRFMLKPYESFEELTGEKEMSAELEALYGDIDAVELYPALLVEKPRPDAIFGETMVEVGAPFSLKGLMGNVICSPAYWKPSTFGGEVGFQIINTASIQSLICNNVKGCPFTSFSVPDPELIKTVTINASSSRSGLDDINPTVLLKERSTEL
The experiment in a line: Inhibition of human recombinant COX2 after 2 mins by EIA.

Data set [3] is described as follows: Selectivity index, ratio of IC50 for ovine COX1 to IC50 for human recombinant COX2. The procedure, abridged: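 Fluorescent screening kit with ovine COX-1 or human recombinant COX-2, heme and ADHP substrate in 0.1 M Tris-HCl pH 8.0 with 5 mM EDTA and 2 mM phenol. Compounds in DMSO tested at 0.01-100, 5 min at 37 °C. Arachidonic acid added; reaction stopped with HCl after 2 min. Resorufin read at ex 535/em 590 nm. IC50 from triplicate concentration-inhibition curves; SI = COX-1 IC50/COX-2 IC50.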

Data set [4] concerns Rattus norvegicus. The experiment in a line: Antiinflammatory activity in po dosed albino rat assessed as inhibition of carrageenan-induced paw edema administered 1 hr prior challenge measured 2 hrs post challenge. The format is functional. The essentials:
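Male Charles Foster albino rats, 150-200 g, n = 6 per group. Compounds suspended in 0.5% methyl cellulose, given orally at 50, 100 and 200 mg/kg; reference drugs at 25, 50 and 100 mg/kg. 1 h later, 0.2 mL of 1% carrageenan in 0.9% NaCl injected into the right hind paw.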
Background: The carrageenan paw model is a standard test of acute inflammation.

In data set [5] the test system is Rattus norvegicus. The experiment in a line: Ulcerogenic activity in po dosed albino rat at 200 mg/kg, po administered intragastrically measured after 3 hrs. The conditions noted are these: in vivo. More on the design: dose 200 mg/kg, route oral. The format is toxicity, organism-based. The essentials:
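Rats of 180-200 g, 6 per group, fasted 24 h, dosed intragastrically at 200 mg/kg. Killed 3 h later; stomachs opened along the lesser curvature. Each hemorrhagic lesion measured along its maximum length and ranked. Lesion lengths summed to give the ulcer index, reported as mean ± SEM.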

Data set [6] deals with Mus musculus. The experiment in a line: Analgesic activity in mouse assessed as inhibition of acetic acid-induced writhing at 100 mg/kg, po administered 60 mins prior challenge measured for 5 to 10 mins post acetic acid challenge relative to control. The format is functional. The essentials: (§1)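 Groups of 6 mice given saline, test compound (200 mg/kg) or aspirin (100 mg/kg) orally. 60 min later, 0.6% acetic acid injected i.p. Writhes per mouse counted between 5 and 10 min after injection. Percent inhibition of writhes calculated against the saline control group.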
For orientation: In writhing tests, fewer writhes than in controls are read as antinociception.

The subject of data set [7] is Mus musculus. The experiment in a line: Analgesic activity in mouse assessed as inhibition of acetic acid-induced writhing at 200 mg/kg, po administered 60 mins prior challenge measured for 5 to 10 mins post acetic acid challenge relative to control. The format is functional. The procedure, abridged: as §1

On to `Clc1ccc(-c2nn(-c3ccccc3)cc2-c2nnc(-c3ccncc3)o2)cc1`, for which the values for the pIC50 in data set [1] and in data set [2] were less than 4.00 and 5.36, respectively. Also, in data set [3], the Ratio IC50 is more than 23. In data set [4], the ED50 (commonly the dose at which the effect has come halfway, by size or by number of responders) stood at 167 mg/kg.
Consider `Cc1ccc(-c2nn(-c3ccccc3)cc2-c2nnc(-c3ccncc3)o2)cc1`, for which the figures for the negative logarithm of the IC50 (pIC50) in data set [1] and in data set [2] were less than 4.00 and 4.28, respectively. Moreover, in data set [3], the Ratio IC50 was more than 1.9.
`c1ccc(-c2nnc(-c3cn(-c4ccccc4)nc3-c3ccccc3)o2)cc1`: the values for the pIC50 in data set [1] and in data set [2] were less than 4.00 and 5.82, respectively. Also, in data set [3], the Ratio IC50 is more than 67. The ED50 in data set [4] came to 125 mg/kg.
Regarding `Clc1ccc(-c2nnc(-c3cn(-c4ccccc4)nc3-c3ccccc3)o2)cc1`, the pIC50 (as a rule, the negative decadic logarithm of the IC50, by convention in mol/L) is less than 4.00 in data set [1] and 4.42 in data set [2]. In data set [3], the Ratio IC50 is more than 2.6.
As for `COc1ccc(-c2nn(-c3ccccc3)cc2-c2nnc(-c3ccc(Cl)cc3)o2)cc1`, the values for the pIC50 in data set [1] and in data set [2] were less than 4.00 and 4.17, respectively. Moreover, in data set [3], the Ratio IC50 was more than 1.5.
In the case of `Cc1ccc(-c2nn(-c3ccccc3)cc2-c2nnc(-c3ccc(Cl)cc3)o2)cc1`, the pIC50 in data set [1] was less than 4.00; in data set [2], 4.24. In addition, the Ratio IC50 in data set [3] is more than 1.7.
`Clc1ccc(-c2nnc(-c3cn(-c4ccccc4)nc3-c3ccc(Br)cc3)o2)cc1`: the pIC50 is less than 4.00 in data set [1] and 4.30 in data set [2]. Also, in data set [3], the Ratio IC50 is more than 2.
Regarding `O=[N+]([O-])c1ccc(-c2nn(-c3ccccc3)cc2-c2nnc(-c3ccc(Cl)cc3)o2)cc1`, the results for the pIC50 in data set [1] and in data set [2] were less than 4.00 and 5.92, respectively. Besides, in data set [3], the Ratio IC50 was more than 83.3. Further, in data set [4], the ED50 came to 167 mg/kg.
The corresponding values for `Fc1ccc(-c2nn(-c3ccccc3)cc2-c2nnc(-c3ccncc3)o2)cc1` are less than 4.00, 5.64, more than 43 and 123 mg/kg.
As for `c1ccc(-c2nn(-c3ccccc3)cc2-c2nnc(-c3ccncc3)o2)cc1`, the results for the pIC50 in data set [1] and in data set [2] were less than 4.00 and 4.95, respectively. Besides, in data set [3], the Ratio IC50 is more than 9.
As to `COc1ccc(-c2nn(-c3ccccc3)cc2-c2nnc(-c3ccncc3)o2)cc1`, the pIC50 is less than 4.00 in data set [1] and 4.38 in data set [2]. For the same molecule, in data set [3], the Ratio IC50 was more than 2.4.
With `Brc1ccc(-c2nn(-c3ccccc3)cc2-c2nnc(-c3ccncc3)o2)cc1`, the pIC50 was less than 4.00 in data set [1] and 4.41 in data set [2]. Besides, in data set [3], the Ratio IC50 is more than 2.6.
On to `Clc1ccc(-c2nnc(-c3cn(-c4ccccc4)nc3-c3ccc(Cl)cc3)o2)cc1`, for which the figures for the pIC50 in data set [1] and in data set [2] were less than 4.00 and 5.06, respectively. Moreover, the Ratio IC50 in data set [3] is more than 11.5. Besides, in data set [4], the ED50 was determined as 199 mg/kg.
Consider `O=C(O)Cc1ccccc1Nc1c(Cl)cccc1Cl` [DICLOFENAC], for which the ED50 in data set [4] amounted to 110 mg/kg.
Take `COc1ccc(-c2nn(-c3ccccc3)cc2-c2nnc(-c3ccccc3)o2)cc1`: the pIC50 in data set [1] and in data set [2] was less than 4.00 throughout. Moreover, the Ratio IC50 in data set [3] is more than 1.
For `Fc1ccc(-c2nn(-c3ccccc3)cc2-c2nnc(-c3ccccc3)o2)cc1`, the pIC50 was less than 4.00 in data set [1] and 5.19 in data set [2]. Also, the Ratio IC50 in data set [3] is more than 15.4. In data set [4], the ED50 was 175 mg/kg.
Consider `Fc1ccc(-c2nn(-c3ccccc3)cc2-c2nnc(-c3ccc(Cl)cc3)o2)cc1`, for which the pIC50 in data set [1] is less than 4.00; in data set [2], 5.26. In addition, the Ratio IC50 in data set [3] is more than 18.2. For the same molecule, in data set [4], the ED50 was 182 mg/kg.
In the case of `Brc1ccc(-c2nn(-c3ccccc3)cc2-c2nnc(-c3ccccc3)o2)cc1`, the pIC50 in data set [1] and in data set [2] was less than 4.00 in each case. Moreover, in data set [3], the Ratio IC50 was more than 1.
Consider `O=[N+]([O-])c1ccc(-c2nn(-c3ccccc3)cc2-c2nnc(-c3ccncc3)o2)cc1`, for which the negative logarithm of the IC50 (pIC50) in data set [1] was less than 4.00; in data set [2] it was 6.30. Also, in data set [3], the Ratio IC50 is more than 200. Besides, the ED50 in data set [4] amounted to 72.6 mg/kg.
Consider `CC(=O)Oc1ccccc1C(=O)O` [ASPIRIN], for which the Activity result in data set [5] is “Toxic”. Moreover, the inhibition in vivo (commonly the percentage by which the read-out fell short of the control) at 100 mg/kg in data set [6] was determined as 72.2%.
Regarding `Clc1ccc(-c2nn(-c3ccccc3)cc2-c2nnc(-c3ccccc3)o2)cc1`, the pIC50 in data set [1] is less than 4.00; in data set [2], 5.33. Moreover, the Ratio IC50 in data set [3] was more than 21. The ED50 in data set [4] amounted to 171 mg/kg.
As to `Cc1ccc(-c2nn(-c3ccccc3)cc2-c2nnc(-c3ccccc3)o2)cc1`, the pIC50 is less than 4.00 in data set [1] and 4.60 in data set [2]. Further, in data set [3], the Ratio IC50 was more than 4.
`Cc1ccc(-c2cc(C(F)(F)F)nn2-c2ccc(S(N)(=O)=O)cc2)cc1` [CELECOXIB]: the ED50 in data set [4] came out at 81.7 mg/kg.
Consider `O=[N+]([O-])c1ccc(-c2nn(-c3ccccc3)cc2-c2nnc(-c3ccccc3)o2)cc1`, for which the pIC50 in data set [1] is less than 4.00; in data set [2], 6.51. Further, in data set [3], the Ratio IC50 is more than 222. For the same molecule, the ED50 in data set [4] was found to be 74.3 mg/kg. The Activity result in data set [5] was “Non-toxic”. Besides, the inhibition in vivo at 200 mg/kg in data set [7] turned out to be 67.3%.
